Laboratory results from ChEMBL document CHEMBL1135907, “Novel 5-substituted 2,4-thiazolidinedione and 2,4-oxazolidinedione derivatives as insulin sensitizers with antidiabetic activities” (J Med Chem, 2002).

Legend:
Assay type in all cases: functional, Mus musculus
[1] = Plasma glucose-lowering activity at a dosage of 0.001% in the diet in KKAy mice
Outline: (§1)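 KKAy mice (9–13 weeks old), five per group, grouped by blood glucose after 3 d on powdered CE-2 chow. Dietary admixture at 0.001, 0.005 or 0.01% for 4 d, food and water ad libitum. Orbital-vein plasma glucose measured enzymatically and expressed as maximum percent reduction versus control; Dunnett's test.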

[2] = Plasma glucose-lowering activity at a dosage of 0.005% in the diet in KKA(y) mice.; outline: as §1
[3] = Plasma lipid-lowering activity at a dosage of 0.001% in the diet in KKAy mice
Outline: (§2)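 KKAy mice (9–13 weeks old), five per group, on powdered CE-2 diet containing compound at 0.001, 0.005 or 0.01% for 4 d. Plasma triglyceride from orbital-vein blood measured enzymatically and reported as maximum percent reduction from control; Dunnett's test; less than 10% reduction flagged.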

[4] = Plasma lipid-lowering activity at a dosage of 0.005% in the diet in KKA(y) mice.; outline: as §2

Structure (SMILES)	Activity [1]	Activity [2]	Activity [3]	Activity [4]
Cc1oc(-c2ccccc2)nc1COc1ccc(CCCC2SC(=O)NC2=O)cc1 (stereo not drawn)	<10	48	<10	37
Cc1oc(-c2ccccc2)nc1CCOc1ccc(CCC2SC(=O)NC2=O)cc1 (stereo not drawn)		14		32
Cc1oc(-c2ccccc2)nc1CCC(=O)c1ccc(CCCC2OC(=O)NC2=O)cc1 (stereo not drawn)		32		17
Cc1oc(-c2ccccc2)nc1COc1ccc(CCCCCC2OC(=O)NC2=O)cc1 (stereo not drawn)		45		59
Cc1oc(-c2cccc3ccccc23)nc1COc1ccc(CCCC2OC(=O)NC2=O)cc1 (stereo not drawn)		23		
Cc1oc(-c2ccccc2)nc1CCOc1ccc(/C=C/C=C2\SC(=O)NC2=O)cc1		13		13
O=C1NC(=O)C(CCCc2ccc(OCc3coc(-c4ccccc4)n3)cc2)O1 (stereo not drawn)		44		
Cc1oc(-c2ccccc2)nc1CCCOc1ccc(CC2OC(=O)NC2=O)cc1 (stereo not drawn)		30		25
COc1cc(CCCC2OC(=O)NC2=O)ccc1OCc1nc(-c2ccccc2)oc1C (stereo not drawn)	48	61		75
Cc1oc(-c2ccccc2)nc1COc1ccc(CCC2SC(=O)NC2=O)cc1 (stereo not drawn)		24		15
Cc1oc(-c2ccccc2)nc1CCC(O)c1ccc(CCCC2OC(=O)NC2=O)cc1 (stereo not drawn)		23		22
Cc1oc(-c2ccccc2)nc1COc1ccc(/C=C/C=C2/OC(=O)NC2=O)cc1		23		29
Cc1oc(-c2ccccc2)nc1COc1ccc(CCCCCC2SC(=O)NC2=O)cc1 (stereo not drawn)		19		<10
Cc1oc(-c2ccccc2)nc1CCOc1ccc(CCCCC2OC(=O)NC2=O)cc1 (stereo not drawn)		27		27
Cc1oc(-c2ccccc2)nc1CCOc1ccc(CCCCCC2OC(=O)NC2=O)cc1 (stereo not drawn)		23		17
Cc1oc(-c2ccccc2)nc1COc1ccc(CCCCC2OC(=O)NC2=O)cc1 (stereo not drawn)		43		51
Cc1oc(-c2ccco2)nc1COc1ccc(CCCC2OC(=O)NC2=O)cc1 (stereo not drawn)	38	61		58
Cc1oc(-c2ccccc2)nc1CCCc1ccc(CCCC2OC(=O)NC2=O)cc1 (stereo not drawn)		22		19
Cc1oc(-c2cc3ccccc3o2)nc1COc1ccc(CCCC2OC(=O)NC2=O)cc1 (stereo not drawn)	27	47	12	71
Cc1oc(-c2cc3ccccc3s2)nc1COc1ccc(CCCC2OC(=O)NC2=O)cc1 (stereo not drawn)	25	48	24	62
Cc1oc(-c2ccccc2)nc1COc1ccc(CCCCC2SC(=O)NC2=O)cc1 (stereo not drawn)		22		21
